Experiments:
[1] = Metabolic stability in Han Wistar rat hepatocytes at 1 uM after 60 mins; format: ADME, cell-based, Hepatocyte; conditions: read-out: Stability
Outline: (§1)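 Hepatocytes isolated from Han Wistar rat liver by two-step perfusion and Percoll purification; viability by trypan blue. Incubated at 0.5×10^6 viable cells/mL in Williams' medium E + 5% FCS with 1 µM compound, shaken continuously. Aliquots taken at 2–60 min and quenched with cold methanol, frozen overnight, centrifuged. Supernatant analysed by LC-MS/MS.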

[2] = Metabolic stability in Han Wistar rat hepatocytes at 1 uM after 45 mins; format: ADME, cell-based, Hepatocyte; conditions: read-out: Stability; outline: as §1
[3] = Metabolic stability in Han Wistar rat hepatocytes at 1 uM after 16 mins; format: ADME, cell-based, Hepatocyte; conditions: read-out: Stability; outline: as §1
[4] = Metabolic stability in Han Wistar rat hepatocytes at 1 uM after 30 mins; format: ADME, cell-based, Hepatocyte; conditions: read-out: Stability; outline: as §1
[5] = Metabolic stability in Han Wistar rat hepatocytes at 1 uM after 8 mins; format: ADME, cell-based, Hepatocyte; conditions: read-out: Stability; outline: as §1
[6] = Metabolic stability in Han Wistar rat hepatocytes at 1 uM after 2 mins; format: ADME, cell-based, Hepatocyte; conditions: read-out: Stability; outline: as §1
[7] = Stability of the compound in human plasma at 22 MBq/mL up to 120 mins; format: ADME, cell-free; conditions: read-out: Stability
Outline: (§2)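 Radiotracer at 22 MBq/mL incubated in human or rat plasma at 37 °C; sampled at 0, 30, 60, 90 and 120 min. Proteins precipitated with MeOH and centrifuged. Supernatant analysed by radio-HPLC and by radio-TLC (BuOH/AcOH/H2O 12:3:5). Intact tracer expressed as % of the 0 min sample.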

[8] = (§3) Stability of the compound in rat plasma at 22 MBq/mL up to 120 mins; format: ADME, cell-free; conditions: read-out: Stability; outline: as §2
[9] = tested on: DU-145; assay: Cellular uptake in human DU145 cells at 0.2 MBq up to 60 mins by gamma counting in presence of FET; format: ADME, cell-based; conditions: du-145, 1 h
[10] = tested on: NCI-H460; assay: Cellular uptake in human NCI-H460 cells at 0.2 MBq up to 60 mins by gamma counting in presence of FET; format: ADME, cell-based; conditions: nci-h460, 1 h
[11] = tested on: A549; assay: Cellular uptake in human A549 cells at 0.2 MBq up to 60 mins by gamma counting in presence of FET; format: ADME, cell-based; conditions: a549, 1 h
[12] = tested on: DU-145; assay: Cellular uptake in human DU145 cells at 0.2 MBq up to 60 mins by gamma counting in presence of L-3-FCBT; format: ADME, cell-based; conditions: du-145, 1 h
[13] = tested on: NCI-H460; assay: Cellular uptake in human NCI-H460 cells at 0.2 MBq up to 60 mins by gamma counting in presence of L-3-FCBT; format: ADME, cell-based; conditions: nci-h460, 1 h
[14] = tested on: A549; assay: Cellular uptake in human A549 cells at 0.2 MBq up to 60 mins by gamma counting in presence of L-3-FCBT; format: ADME, cell-based; conditions: a549, 1 h
[15] = tested on: DU-145; assay: Cellular uptake in human DU145 cells assessed per 1-'5 cells at 0.2 MBq after 60 mins by gamma counting; format: ADME, cell-based; conditions: du-145, 1 h
Outline: (§4)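 Sub-confluent cells seeded 1–2 days earlier (A549 and DU145 in DMEM + 10% FBS; NCI-H460 in DMEM/F-12 + 10% FBS). Washed with PBS, then incubated with 0.2 MBq radiotracer per well in PBS + 0.1% BSA (8% EtOH) at 37 °C, 5% CO2, for 10, 20, 30 and 60 min. Washed, lysed in 1 M NaOH and gamma-counted. Expressed as % applied dose per 10^5 cells, decay-corrected, in triplicate.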

[16] = tested on: NCI-H460; assay: Cellular uptake in human NCI-H460 cells assessed per 1-'5 cells at 0.2 MBq after 60 mins by gamma counting; format: ADME, cell-based; conditions: nci-h460, 1 h; outline: as §4
[17] = tested on: DU-145; assay: Cellular uptake in human DU145 cells assessed per 1-'5 cells at 0.2 MBq after 10 mins by gamma counting; format: ADME, cell-based; conditions: du-145, 10 min; outline: as §4
[18] = tested on: NCI-H460; assay: Cellular uptake in human NCI-H460 cells assessed per 1-'5 cells at 0.2 MBq after 10 mins by gamma counting; format: ADME, cell-based; conditions: nci-h460, 10 min; outline: as §4
[19] = tested on: A549; assay: Cellular uptake in human A549 cells assessed per 1-'5 cells at 0.2 MBq after 30 mins by gamma counting; format: ADME, cell-based; conditions: a549, 0.5 h; outline: as §4
[20] = tested on: A549; assay: Cellular uptake in human A549 cells assessed per 1-'5 cells at 0.2 MBq after 10 mins by gamma counting; format: ADME, cell-based; conditions: a549, 10 min; outline: as §4
[21] = tested on: DU-145; assay: Cellular uptake in human DU145 cells at 0.2 MBq by gamma counting; format: ADME, cell-based; conditions: TDE = time-dependent effect; outline: as §4
[22] = tested on: NCI-H460; assay: Cellular uptake in human NCI-H460 cells at 0.2 MBq by gamma counting; format: ADME, cell-based; conditions: TDE = time-dependent effect; outline: as §4
[23] = tested on: A549; assay: Cellular uptake in human A549 cells at 0.2 MBq by gamma counting; format: ADME, cell-based; conditions: TDE = time-dependent effect; outline: as §4
[24] = Stability of the compound in human plasma at 22 MBq/mL after 5 mins; format: ADME, cell-free; conditions: read-out: Stability
[25] = tested on: Plasma; assay: as §3; format: ADME, cell-free; conditions: 2 h; outline: as §2
[26] = Lipophilicity, log D of the compound; format: physicochemical; conditions: octanol/water
Outline: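 Shake-flask logD, run manually in two vials. Compound (0.1 mg) in octanol saturated with 10 mM phosphate buffer pH 7.4, sonicated 3 min, shaken 4 min at 20 °C. Phases separated by centrifugation, then quantified by reversed-phase HPLC with UV at 254 nm by peak area.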

Molecule `N[C@@H](Cc1ccc(O[C@H]2C[C@@H](F)C2)cc1)C(=O)O` has a remaining at 1 h, 1 µM [1] of 94%, a remaining at 0.75 h, 1 µM [2] of 95% and a remaining at 16 min, 1 µM [3] of 98%. The remaining at 0.5 h, 1 µM [4] was 97%, the remaining at 8 min, 1 µM [5] was 99% and the remaining at 2 min, 1 µM [6] was 100%.

In the case of `N[C@@H](Cc1ccc(O[C@H]2C[C@@H]([18F])C2)cc1)C(=O)O`, the remaining at 2 h, 22 MBq/mL [7] is reported as > 99.9%, the remaining at 2 h, 22 MBq/mL [8] is reported as > 99.9% and the Drug uptake [9] is reported as “Not Active”. For the same molecule, the Drug uptake [10] was “Not Active”, the Drug uptake [11] was “Not Active” and the Drug uptake [12] was “Not Active”. For the same molecule, the Drug uptake [13] was “Not Active”, the Drug uptake [14] was “Not Active” and the Drug uptake [15] was 2.1%. The Drug uptake [16] was 2.1%, the Drug uptake [17] was 0.7% and the Drug uptake [18] was 0.7%. The Drug uptake [19] was 5.8%, the Drug uptake [20] was 2.8% and the Drug uptake [21] was “tde”. The Drug uptake [22] was “tde” and the Drug uptake [23] was “tde”.

For `N[C@@H](Cc1ccc(OCC[18F])cc1)C(=O)O` [FLORETYROSINE F18], the remaining at 5 min, 22 MBq/mL [24] was 95%, the remaining at 2 h, 22 MBq/mL [7] was 87% and the Stability [25] was “Stable”.

With `N[C@@H](Cc1ccc(OCCF)cc1)C(=O)O` [O-(2-FLUOROETHYL)-L-TYROSINE] the logD [26] was -1.51.

Source: ChEMBL document CHEMBL2311343, “Investigations into the synthesis, radiofluorination and conjugation of a new [¹⁸F]fluorocyclobutyl prosthetic group and its in vitro stability using a tyrosine model system” (Bioorg Med Chem, 2013)
